Source: PubChem (Broad Institute)
An excerpt weighted towards active compounds, which were near 3.5% of everything screened.
DENV2 CPE – protects cells from dengue virus 2 cytopathic effect. CPE inhibition, % at 9.99 µM. DENV2-infected cells, cytopathic effect rescue, plate reader. hit rate 1.7% among 350,000. AID 651640; in the data active means CPE inhibition above about 20%, passing the limit was not always enough; tested in BHK-21 cells;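 further: 0% = median of neutral control wells and 100% = median of positive control wells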
PGC1a acetyl inh – lowers PGC1a acetylation signal in U2OS cells. AlphaScreen anti-acetyl-lysine; with virally co-expressed GCN5 acetyltransferase. inhibition, % at 15.6 µM. hit rate 0.17% among 350,000. AID 651687;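 active means every replicate shows inhibition of at least 40%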;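 further: 0% = neutral control wells and 100% = positive control wells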
PglD inh – inhibitors of Campylobacter jejuni PglD acetyltransferase; purified PglD enzyme, DTNB colorimetric CoA detection; hit rate 0.098% among 360,000; inhibition, % at 12.5 µM; in the data active means inhibition above about 16%, passing the limit was not always enough
Ecoli rRNA inh – inhibits bacterial ribosomal RNA function over humanized ribosomes | E. coli WT GFP vs humanized-ribosome RFP mutants, fluorescence, 24 h; hits give low values; DMSO median 0, no signal -100 | GFP signal change (wild-type ribosome), % (no concentration beside the values) | hit rate 1.6% among 350,000;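 active means significant combined selectivity score with lowered wild-type GFP, culture density cut under 30%, mutant RFP and density less affected; inactive means any of these conditions unmet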
FN deposit inh – fibronectin deposition inhibition; AH1F fibroblasts, Alexa488-fibronectin deposition fluorescence, overnight; inhibition, % at 12.6 µM; hit rate 0.086% among 350,000;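 active means mean inhibition across replicates of 30% or more, regardless of how many single replicates reach that level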;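 further: positive control wells lacked labelled fibronectin entirely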
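Material: AH1F fibroblast monolayer depositing Alexa488-labelled fibronectin into matrix / Amount: 10000 AH1F cells per well / Signal: fluorescence 485/525 nm / Medium: DMEM, 2% serum / Compound: single dose, pinned / Incubation: 1 h cell adhesion before compound, then overnight fibronectin incubation / Reagent: Alexa488-FN, 24 nM final / Read-out: inhibition of fibronectin deposition signal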
HIV Env fusion – blocks HIV Env-driven cell-cell fusion; HeLa-JRFL Env/CEM21 cell fusion, luciferase; inhibition, % at 12.3 µM; AID 651610; hit rate 1.1% among 360,000;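 active means mean replicate inhibition score of at least 50 and every replicate individually at or above 50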;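 further: 0% = plate neutral controls and 100% = maraviroc near 300 nM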
* = called active by the depositor; u = inconclusive; x = not tested or not shown; [ ] = remark or other dose.

SMILES	DENV2 CPE	PGC1a acetyl inh	PglD inh	Ecoli rRNA inh	FN deposit inh	HIV Env fusion
CCC(CO)Oc1cc(NCc2cccc(O)c2)c2ncn(C(C)C)c2c1 (stereo not drawn)	-6.6	0.4	-3.1	-1.1	-2.2	-23.6
Cc1n[nH]c(=O)c2c(NC(=O)CSc3nnc(-c4ccco4)n3C)oc(C)c12	-3.4	8.9	2.0	2.9	3.2	-2.6
CC(C)NC(=O)Nc1ccc2c(c1)C(=O)N([C@H](C)CO)C[C@H](C)[C@@H](CN(C)Cc1ccncc1)OCCCC[C@H](C)O2	-1.7	-3.0	3.3	-2.7	x	-4.3[16.7 µM]
C[C@@H]1CN([C@@H](C)CO)C(=O)c2cccc(NC(=O)Nc3ccc(C(F)(F)F)cc3)c2O[C@H]1CN(C)C(=O)Nc1cccc2ccccc12	-12.0	-1.0	-3.7	0.0	16.0	15.0[16.7 µM]
CC(C)NC(=O)Nc1ccc2c(c1)CC(=O)N([C@@H](C)CO)C[C@@H](C)[C@@H](CN(C)CC1CC1)O2	-4.2	3.8	-2.2	5.9	-0.1	10.6[16.7 µM]
CC1(c2ccccc2)O[C@@H]2C[C@H]3[C@@H]4CCC5=CC(=O)C=C[C@]5(C)[C@@]4(F)[C@@H](O)C[C@]3(C)[C@]2(C(=O)CO)O1 (stereo partly drawn)	-3.5	1.1	4.3	-21.9*	-4.5	-20.6
C[C@@H]1CN([C@@H](C)CO)C(=O)c2cc(NS(=O)(=O)c3ccc(Cl)cc3)ccc2O[C@H]1CN(C)Cc1ccccc1	-7.8	5.2	1.5	-3.1	x	-17.2[16.7 µM]
CC(Oc1ccc2ccc(=O)oc2c1)C(=O)NCCN1CCOCC1 (stereo not drawn)	5.3	-0.6	0.2	14.7	-4.6	65.4*
COCC#Cc1ccc2c(c1)O[C@@H](CN(C)C(=O)Nc1ccccc1F)[C@H](C)CN([C@@H](C)CO)S2(=O)=O	90.1*	-9.1	3.8	1.3	x	10.4[16.7 µM]
O=C(NC1CCCCCCC1)C1CCN(c2nc3ccccc3o2)CC1	x	x	-2.8	x	x	75.2*
CC(=O)c1c(C)[nH]c(C(=O)OCC(=O)N(C)c2c(N)n(Cc3ccccc3)c(=O)[nH]c2=O)c1C	142.6*	x	2.2	0.1	6.8	-8.8
COC(=O)c1ccc(CN2CCCC(CO)(Cc3ccccc3F)C2)cc1 (stereo not drawn)	-4.8	-19.3	-3.3	-20.0*	3.9	2.1
O=C(CCCN1C(=O)/C(=C\c2ccccc2)SC1=S)Nc1ccc(O)cc1C(=O)O	-3.9	4.9	2.7	-20.7*	5.5	-16.1
O=C(NC1CCCCC1)[C@@H]1[C@@H](CO)[C@@H]2Cn3c(cccc3=O)[C@H]1N2Cc1cccnc1	135.6*	x	0.0	1.8	-3.7	x
O=C(CCc1ccccc1)c1ccc2c(c1)OCCCO2	x	x	3.1	x	x	-79.7
Fc1ccc(CNC2CCN(Cc3ccccc3)CC2)cc1	35.2*	9.2	-4.1	4.3	4.5	-16.4
O=[N+]([O-])c1ccc(N/N=C/c2cccc(O)c2O)cc1	3.2	x	-1.7	-30.6*	8.0	-35.8
Cc1ccc(S(=O)(=O)CCC(=O)OCc2ccc(Cl)cc2)cc1	6.4	x	x	-25.9*	x	12.8
CC(C)NC(=O)N1CC[C@@H]2[C@H]1c1cc(Br)ccc1N(C)[C@@H]2CO	108.4*	2.8	-0.4	5.5	-15.1	x
O=C(CSc1nnc(-c2ccccc2F)n1C1CC1)Nc1ccc2[nH]c(=O)[nH]c2c1	-0.8	x	x	-2.1	5.6	0.0
NC(=O)C1CCN(C2=C(NS(=O)(=O)c3ccccc3)C(=O)c3ccccc3C2=O)CC1	-3.1	2.8	x	1.3	-2.3	-4.0
CO[C@H]1CN(C)C(=O)c2cc(NC(C)=O)ccc2OC[C@H](C)N(Cc2nccs2)C[C@@H]1C	32.1*	7.1	3.6	0.3	-7.8	11.3[16.7 µM]
Cc1ccc(S(=O)(=O)Nc2ccc3c(c2)C(=O)N([C@H](C)CO)C[C@H](C)[C@H](CN(C)S(=O)(=O)c2ccc(Cl)cc2)OCCCC[C@@H](C)O3)cc1	65.8*	-3.0	2.1	4.3	-11.3	-6.7[16.7 µM]
COCC(=O)N1CCC2(CC1)CN[C@H](CO)c1c2c2ccc(OC)cc2n1C	3.3	-8.5	x	3.7	-11.0	x
CO[C@@H]1CN(C)C(=O)c2ccc(NC(=O)C3CC3)cc2OC[C@@H](C)N(CC2CC2)C[C@@H]1C	-0.4	-8.5	2.9	-0.2	2.8	x
COc1ccc(S(=O)(=O)N[C@H]2C=C[C@@H](CC(=O)NCCc3ccccc3)O[C@@H]2CO)cc1	24.1*	-2.0	1.3	-4.6	x	-11.1[16.7 µM]
Cc1ccc(CSc2nnc(C(F)(F)F)n2Cc2ccc(F)cc2)cc1	2.7	-3.7	-5.8	-27.1*	x	x
COc1ccc(N2CCN(C(=O)Cc3csc(NC(=O)Nc4ccccc4OC)n3)CC2)cc1	4.4	-4.1	-2.5	1.7	4.3	6.6
O=C(C[C@@H]1C=C[C@@H](NS(=O)(=O)c2ccccc2)[C@H](CO)O1)N1CCC(Cc2ccccc2)CC1	u	8.0	x	2.1	x	x
